Laboratory results reported in ChEMBL document CHEMBL2040794, “Synthesis and structure-activity analysis of new phosphonium salts with potent activity against African trypanosomes” (J Med Chem, 2012).
pEC50: −log10 of the molar value.

Key:
[1] = system: Trypanosoma brucei rhodesiense; assay: Antitrypanosomal activity against Trypanosoma brucei rhodesiense STIB900 infected in rat L6 cells after 72 hrs by alamar blue assay; type: functional, organism-based
L6 = assay: Cytotoxicity against rat L6 cells after 72 hrs by alamar blue assay; type: cell-based
[2] = Selectivity index, ratio of EC50 for rat L6 cells to EC50 for Trypanosoma brucei rhodesiense STIB900; type: toxicity, cell-based; conditions: for selectivity ratio: L6 cells, read-out: Ratio EC50; for Ratio EC50: l6
Summary of the method: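 Ratio of EC₅₀ in L6 cells to EC₅₀ against T. b. rhodesiense STIB900, both from Alamar blue assays.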

[3] = system: Trypanosoma brucei brucei; assay: Antitrypanosomal activity against wild type Trypanosoma brucei brucei Lister 427 after 3 days by alamar blue assay; type: functional, organism-based
Summary of the method: (§1)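 Bloodstream-form T. b. brucei (wild-type s427; TbAT1-KO, made from s427 by TbAT1 deletion; B48, selected from TbAT1-KO in vitro on pentamidine, lacking functional HAPT1). Cells were exposed to compound for 48 h, then resazurin (Alamar blue) was added for a further 24 h. A single fluorescence reading gave EC50.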

[4] = system: Trypanosoma brucei brucei; assay: Antitrypanosomal activity against diminazene aceturate-resistant TbAT1 gene-deficient Trypanosoma brucei brucei AT1-KO after 3 days by alamar blue assay; type: functional, organism-based; summary of the method: as §1
[5] = system: Trypanosoma brucei brucei; assay: Resistance factor, ratio of EC50 for diminazene aceturate-resistant TbAT1 gene-deficient Trypanosoma brucei brucei AT1-KO to EC50 for wild type Trypanosoma brucei brucei Lister 427; type: functional
Summary of the method: (§2)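 Resistance factor is the EC50 in the resistant line (TbAT1-KO or B48) divided by the EC50 in wild-type s427. […] Resistant and wild-type EC50s were compared by Student t-test.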

[6] = system: Trypanosoma brucei brucei; assay: Antitrypanosomal activity against diminazene-, pentamidine-, and melaminophenyl arsenical-resistant HAPT1-deficient Trypanosoma brucei brucei B48 after 3 days by alamar blue assay; type: functional, organism-based; summary of the method: as §1
[7] = system: Trypanosoma brucei brucei; assay: Resistance factor, ratio of EC50 for diminazene-, pentamidine-, and melaminophenyl arsenical-resistant HAPT1-deficient Trypanosoma brucei brucei B48 to EC50 for wild type Trypanosoma brucei brucei Lister 427; type: functional; summary of the method: as §2
[8] = Cytotoxicity against human HEK cells after 3 days by alamar blue assay; type: cell-based, HEK293
Summary of the method: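 Human embryonic kidney cells tested by resazurin (Alamar blue) assay: 48 h with compound, then 24 h more after dye addition, single reading; EC₅₀ derived.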

[9] = Selectivity index, ratio of EC50 for human HEK cells to EC50 for wild type Trypanosoma brucei brucei Lister 427; type: toxicity, cell-based, HEK293; conditions: for selectivity ratio: HEK cells, read-out: Ratio EC50
Summary of the method: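 Ratio of EC₅₀ in HEK cells to EC₅₀ in wild-type T. b. brucei s427, both from resazurin assays.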

[10] = Trypanosoma brucei, STIB900, 72 h
[11] = Trypanosoma brucei, Lister 427, 72 h
[12] = Trypanosoma brucei, AT1-KO, 72 h

| Compound | pEC50 [1, 10] | pEC50 (L6; Rattus norvegicus, L6, 72 h) | selectivity ratio [2] | pEC50 [3, 11] | pEC50 [4, 12] | Ratio EC50 [5] | pEC50 ([6]; Trypanosoma brucei, B48, 72 h) | Ratio EC50 [7] | pEC50 ([8]; Homo sapiens, HEK293, 72 h) | selectivity ratio [9] | pEC50 (L6; l6) | Ratio EC50 [2] | pEC50 [3] | pEC50 [4] | pEC50 [6] | pEC50 [1] | pEC50 ([8]; hek293) | Ratio EC50 ([9]; hek293) |
| --- | --- | --- | --- | --- | --- | --- | --- | --- | --- | --- | --- | --- | --- | --- | --- | --- | --- | --- |
| Cc1cccc([P+](Cc2ccc(C(=O)c3ccccc3)cc2)(c2cccc(C)c2)c2cccc(C)c2)c1.[Br-] | 6.56 | 5.58 | 9.5 | 6.77 | 6.82 | 0.8 | 6.96 | 0.7 | 4.32 | 281 |  |  |  |  |  |  |  |  |
| C[P+](C)(Cc1ccc(CCCc2ccc(C[P+](C)(C)c3ccccc3)cc2)cc1)c1ccccc1.[Br-].[Br-] | 5.91 | 4.23 | 49 | 5.90 | 5.86 | 1.1 | 5.96 | 0.9 | < 3.52 | > 230 |  |  |  |  |  |  |  |  |
| CCC[P+](Cc1ccc(Oc2ccc(C[P+](CCC)(c3ccccc3)c3ccccc3)cc2)cc1)(c1ccccc1)c1ccccc1.[Br-].[Br-] | 6.25 | 5.54 | 5 | 6.60 | 6.55 | 1.1 | 6.52 | 1.2 | 3.63 | 914 |  |  |  |  |  |  |  |  |
| Cc1ccc([P+](Cc2ccc(S(=O)(=O)c3ccc(C[P+](c4ccc(C)cc4)(c4ccc(C)cc4)c4ccc(C)cc4)cc3)cc2)(c2ccc(C)cc2)c2ccc(C)cc2)cc1.[Br-].[Br-] | 6.76 | 4.66 | 127 | 6.64 | 6.60 | 1.1 | 6.57 | 1.2 | < 3.52 | > 1300 |  |  |  |  |  |  |  |  |
| O=C(c1ccc(C[P+](c2ccccc2)(C2CCCCC2)C2CCCCC2)cc1)c1ccc(C[P+](c2ccccc2)(C2CCCCC2)C2CCCCC2)cc1.[Br-].[Br-] | 6.49 | 4.64 | 72 | 6.62 | 6.59 | 1.1 | 6.54 | 1.2 | < 3.52 | > 1270 |  |  |  |  |  |  |  |  |
| COc1ccccc1[P+](Cc1ccc(Cc2ccc(C[P+](c3ccccc3OC)(c3ccccc3OC)c3ccccc3OC)cc2)cc1)(c1ccccc1OC)c1ccccc1OC.[Br-].[Br-] | 6.68 | 5.97 | 5 | 7.10 | 7.13 | 0.9 | 7.18 | 0.8 | 3.69 | 2560 |  |  |  |  |  |  |  |  |
| Cc1ccc([P+](Cc2ccc(CCc3ccc(C[P+](c4ccc(C)cc4)(c4ccc(C)cc4)c4ccc(C)cc4)cc3)cc2)(c2ccc(C)cc2)c2ccc(C)cc2)cc1.[Br-].[Br-] | 7.08 |  |  |  |  | 1 |  | 1 | 4.49 | 213 | 6.18 | 7.8 | 6.82 | 6.82 | 6.82 |  |  |  |
| Cc1ccc([P+](Cc2ccc(C(=O)c3ccc(C[P+](c4ccc(C)cc4)(c4ccc(C)cc4)c4ccc(C)cc4)cc3)cc2)(c2ccc(C)cc2)c2ccc(C)cc2)cc1.[Cl-].[Cl-] |  |  |  |  |  | 0.7 |  | 0.8 |  |  | 5.91 | 14.5 | 7.03 | 7.19 | 7.14 | 7.08 | 4.62 | 254 |
| Cc1cccc([P+](Cc2ccc(Oc3ccccc3)cc2)(c2cccc(C)c2)c2cccc(C)c2)c1.[Br-] | 7.85 | 6.06 | 62 | 7.55 | 7.68 | 0.8 | 7.77 | 0.6 | 4.61 | 876 |  |  |  |  |  |  |  |  |
| COc1ccc([P+](Cc2ccc(C(=O)c3ccc(C[P+](c4ccc(OC)cc4)(c4ccc(OC)cc4)c4ccc(OC)cc4)cc3)cc2)(c2ccc(OC)cc2)c2ccc(OC)cc2)cc1.[Br-].[Br-] | 6.54 | 4.93 | 40 | 6.49 | 6.28 | 1.6 | 6.64 | 0.7 | 3.76 | 529 |  |  |  |  |  |  |  |  |
